The test system of experiment [1] is MOLM-13. As to the kind of experiment: Induction of apoptosis in human MOLM13 cells assessed as caspase-3 activation at 10 nM after 72 hrs by immunoblotting analysis. The experiment is classed as functional, cell-based. In a few lines: (§1)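 MOLM-13 cells treated 72 h with test compounds at 10 μM or PKC412 at 10 nM. Cells washed in ice-cold PBS, lysed at 10^8 cells/mL in NP-40 hypertonic buffer (pH 7.5) with protease/phosphatase inhibitors, then run on SDS-PAGE and PVDF. Blots probed 12 h with rabbit monoclonal cleaved caspase-3 (Asp175), β-actin as loading control. Representative of three independent experiments.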
A general note: Immunoblotting shows a protein as a band on a membrane.

The test system of experiment [2] is EOL1. Kind of experiment: Induction of apoptosis in human EOL-1 cells assessed as caspase-3 activation at 10 nM after 72 hrs by immunoblotting analysis. The experiment is classed as functional, cell-based. In a few lines: (§2)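 EOL-1 cells (RPMI 1640, 10% FBS, 37 °C, 5% CO2) exposed 72 h; compounds at 10 μM, PKC412 at 10 nM. Harvested, PBS-washed, lysed in hypertonic NP-40 buffer with protease/phosphatase inhibitors; SDS-PAGE, PVDF transfer, rabbit monoclonal cleaved caspase-3 (Asp175) antibody 12 h, secondary 1 h, chemiluminescent detection; β-actin loading control. Representative blots of three independent experiments.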

Experiment [3] concerns MOLM-13. As to the kind of experiment: Cytotoxicity against human MOLM13 cells after 72 hrs by MTS assay. It is filed as functional, cell-based. To be noted: MOLM-13, 72 h. For orientation: Formazan colour is commonly taken as a measure of viable cells.
Experiment [4] relates to EOL1. Kind of experiment: Cytotoxicity against human EOL-1 cells after 72 hrs by MTS assay. It is filed as functional, cell-based. To be noted: EOL1, 72 h.
A further experiment deals with HT-29. As to the kind of experiment: Cytotoxicity against human HT-29 cells after 72 hrs by MTS assay. The experiment is classed as functional, cell-based. To be noted: HT-29, 72 h.
Experiment [5] has as its system MOLM-13. As to the kind of experiment: Synergistic antileukemic activity against human MOLM13 cells assessed as concentration required for <= 75% cell survival after 72 hrs in presence of midostaurin by CellTiter 96 AQueous One solution cell proliferation assay. The experiment is classed as functional.
Experiment [6] deals with EOL1. As to the kind of experiment: Synergistic antileukemic activity against human EOL-1 cells assessed as concentration required for <= 75% cell survival after 72 hrs in presence of midostaurin by CellTiter 96 AQueous One solution cell proliferation assay. The experiment is classed as functional.
In experiment [7] the test system is MOLM-13. As to the kind of experiment: Induction of apoptosis in human MOLM13 cells assessed as live cells at 0.56 uM after 24 hrs by Annexin-V FITC/7-AAD staining based flow cytometric method (reference value: 86.8%). The experiment is classed as functional. (A flow cytometer gives signals particle by particle.)
The test system of experiment [8] is MOLM-13. As to the kind of experiment: Induction of apoptosis in human MOLM13 cells assessed as early apoptotic cells at 0.56 uM after 24 hrs by Annexin-V FITC/7-AAD staining based flow cytometric method (reference value: 11.8%). It is filed as functional.
For experiment [9], the system named is MOLM-13. Kind of experiment: Induction of apoptosis in human MOLM13 cells assessed as late apoptotic cells at 0.56 uM after 24 hrs by Annexin-V FITC/7-AAD staining based flow cytometric method (reference value: 1.43%). The experiment is classed as functional.
Experiment [10] has as its system MOLM-13. As to the kind of experiment: Induction of apoptosis in human MOLM13 cells assessed as necrotic cells at 0.56 uM after 24 hrs by Annexin-V FITC/7-AAD staining based flow cytometric method (reference value: 0%). The experiment is classed as functional.
The test system of experiment [11] is MOLM-13. As to the kind of experiment: Induction of apoptosis in human MOLM13 cells assessed as live cells at 1.1 uM after 24 hrs by Annexin-V FITC/7-AAD staining based flow cytometric method (reference value: 86.8%). It is filed as functional.
Experiment [12] has as its system MOLM-13. As to the kind of experiment: Induction of apoptosis in human MOLM13 cells assessed as early apoptotic cells at 1.1 uM after 24 hrs by Annexin-V FITC/7-AAD staining based flow cytometric method (reference value: 11.8%). The experiment is classed as functional.
The subject of experiment [13] is MOLM-13. As to the kind of experiment: Induction of apoptosis in human MOLM13 cells assessed as late apoptotic cells at 1.1 uM after 24 hrs by Annexin-V FITC/7-AAD staining based flow cytometric method (reference value: 1.43%). The experiment is classed as functional.
Experiment [14] relates to MOLM-13. Kind of experiment: Induction of apoptosis in human MOLM13 cells assessed as necrotic cells at 1.1 uM after 24 hrs by Annexin-V FITC/7-AAD staining based flow cytometric method (reference value: 0%). The experiment is classed as functional.
For experiment [15], the system named is MOLM-13. As to the kind of experiment: Induction of apoptosis in human MOLM13 cells assessed as live cells at 2.8 uM after 24 hrs by Annexin-V FITC/7-AAD staining based flow cytometric method (reference value: 86.8%). The experiment is classed as functional.
The test system of experiment [16] is MOLM-13. Kind of experiment: Induction of apoptosis in human MOLM13 cells assessed as early apoptotic cells at 2.8 uM after 24 hrs by Annexin-V FITC/7-AAD staining based flow cytometric method (reference value: 11.8%). It is filed as functional.
The subject of experiment [17] is MOLM-13. As to the kind of experiment: Induction of apoptosis in human MOLM13 cells assessed as late apoptotic cells at 2.8 uM after 24 hrs by Annexin-V FITC/7-AAD staining based flow cytometric method (reference value: 1.43%). The experiment is classed as functional.
In experiment [18] the test system is MOLM-13. Kind of experiment: Induction of apoptosis in human MOLM13 cells assessed as necrotic cells at 2.8 uM after 24 hrs by Annexin-V FITC/7-AAD staining based flow cytometric method (reference value: 0%). The experiment is classed as functional.
The test system of experiment [19] is EOL1. As to the kind of experiment: Induction of apoptosis in human EOL-1 cells assessed as live cells at 0.56 uM after 24 hrs by Annexin-V FITC/7-AAD staining based flow cytometric method (reference value: 97.5%). It is filed as functional.
Experiment [20] deals with EOL1. Kind of experiment: Induction of apoptosis in human EOL-1 cells assessed as early apoptotic cells at 0.56 uM after 24 hrs by Annexin-V FITC/7-AAD staining based flow cytometric method (reference value: 1.94%). It is filed as functional.
Experiment [21] concerns EOL1. As to the kind of experiment: Induction of apoptosis in human EOL-1 cells assessed as late apoptotic cells at 0.56 uM after 24 hrs by Annexin-V FITC/7-AAD staining based flow cytometric method (reference value: 0.535%). It is filed as functional.
The test system of experiment [22] is EOL1. As to the kind of experiment: Induction of apoptosis in human EOL-1 cells assessed as necrotic cells at 0.56 uM after 24 hrs by Annexin-V FITC/7-AAD staining based flow cytometric method (reference value: 0.032%). It is filed as functional.
Experiment [23] relates to EOL1. Kind of experiment: Induction of apoptosis in human EOL-1 cells assessed as live cells at 1.1 uM after 24 hrs by Annexin-V FITC/7-AAD staining based flow cytometric method (reference value: 97.5%). The experiment is classed as functional.
Experiment [24] deals with EOL1. Kind of experiment: Induction of apoptosis in human EOL-1 cells assessed as early apoptotic cells at 1.1 uM after 24 hrs by Annexin-V FITC/7-AAD staining based flow cytometric method (reference value: 1.94%). It is filed as functional.
Experiment [25] relates to EOL1. As to the kind of experiment: Induction of apoptosis in human EOL-1 cells assessed as late apoptotic cells at 1.1 uM after 24 hrs by Annexin-V FITC/7-AAD staining based flow cytometric method (reference value: 0.535%). The experiment is classed as functional.
Experiment [26] concerns EOL1. As to the kind of experiment: Induction of apoptosis in human EOL-1 cells assessed as necrotic cells at 1.1 uM after 24 hrs by Annexin-V FITC/7-AAD staining based flow cytometric method (reference value: 0.032%). It is filed as functional.
Experiment [27] relates to EOL1. Kind of experiment: Induction of apoptosis in human EOL-1 cells assessed as live cells at 2.8 uM after 24 hrs by Annexin-V FITC/7-AAD staining based flow cytometric method (reference value: 97.5%). It is filed as functional.
Experiment [28] concerns EOL1. Kind of experiment: Induction of apoptosis in human EOL-1 cells assessed as early apoptotic cells at 2.8 uM after 24 hrs by Annexin-V FITC/7-AAD staining based flow cytometric method (reference value: 1.94%). The experiment is classed as functional.
Experiment [29] relates to EOL1. Kind of experiment: Induction of apoptosis in human EOL-1 cells assessed as late apoptotic cells at 2.8 uM after 24 hrs by Annexin-V FITC/7-AAD staining based flow cytometric method (reference value: 0.535%). The experiment is classed as functional.
Experiment [30] relates to EOL1. As to the kind of experiment: Induction of apoptosis in human EOL-1 cells assessed as necrotic cells at 2.8 uM after 24 hrs by Annexin-V FITC/7-AAD staining based flow cytometric method (reference value: 0.032%). The experiment is classed as functional.
Experiment [31] has as its system MOLM-13. As to the kind of experiment: Induction of apoptosis in human MOLM13 cells assessed as caspase-3 activation at 10 uM after 72 hrs by immunoblotting analysis. The experiment is classed as functional, cell-based. In a few lines: as §1
Experiment [32] deals with EOL1. Kind of experiment: Induction of apoptosis in human EOL-1 cells assessed as caspase-3 activation at 10 uM after 72 hrs by immunoblotting analysis. It is filed as functional, cell-based. In a few lines: as §2
Experiment [33] concerns the target Transcription factor p65 (Homo sapiens) (UniProt Q04206). As to the kind of experiment: Inhibition of NFkappaB p65 in human MOLM13 cells at 10 uM after 72 hrs by immunoblotting method. It is filed as cell-based. An outline of the steps: (§3)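 MOLM-13 or EOL-1 cells treated 72 h at 10 μM. Cells washed in ice-cold PBS and lysed in hypertonic NP-40 buffer (10 mM HEPES pH 7.5, 0.5 M NaCl) with protease/phosphatase inhibitors. Protein measured by BCA; SDS-PAGE onto PVDF. Probed 12 h with rabbit monoclonal NF-κB-p65 antibody, goat β-actin as loading control, then chemiluminescence. Blots representative of three independent experiments.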

Experiment [34] shares this target. As to the kind of experiment: Inhibition of NFkappaB p65 in human EOL-1 cells at 10 uM after 72 hrs by immunoblotting method. It is filed as cell-based. An outline of the steps: as §3

Active and inactive are the calls of the source. No cut-off for these calls is given here.

Data on two molecules can be found in ChEMBL document CHEMBL4138271, “Crystal Structures and Human Leukemia Cell Apoptosis Inducible Activities of Parthenolide Analogues Isolated from Piptocoma rufescens” (J Nat Prod, 2018).

Transcription factor p65 (Homo sapiens), sequence (Q04206 whole entry): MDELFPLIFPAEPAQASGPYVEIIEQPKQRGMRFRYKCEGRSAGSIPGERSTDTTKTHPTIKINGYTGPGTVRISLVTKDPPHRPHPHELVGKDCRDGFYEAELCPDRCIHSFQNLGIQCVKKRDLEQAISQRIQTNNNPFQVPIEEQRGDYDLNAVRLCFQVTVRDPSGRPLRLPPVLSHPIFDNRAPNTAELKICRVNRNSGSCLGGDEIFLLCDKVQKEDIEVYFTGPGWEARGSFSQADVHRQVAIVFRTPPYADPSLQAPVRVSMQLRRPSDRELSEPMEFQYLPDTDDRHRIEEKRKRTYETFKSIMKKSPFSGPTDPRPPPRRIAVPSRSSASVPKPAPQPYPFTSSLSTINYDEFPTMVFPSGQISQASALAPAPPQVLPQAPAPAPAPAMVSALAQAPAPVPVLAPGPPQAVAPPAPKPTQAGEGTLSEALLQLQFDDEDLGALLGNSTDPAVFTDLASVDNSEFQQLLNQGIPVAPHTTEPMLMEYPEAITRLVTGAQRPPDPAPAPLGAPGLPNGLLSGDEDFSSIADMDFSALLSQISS

`CO[C@@H]1[C@H](N(C)C(=O)c2ccccc2)C[C@H]2O[C@]1(C)n1c3ccccc3c3c4c(c5c6ccccc6n2c5c31)C(=O)NC4`: the outcome in the experiment with MOLM-13 [1] and with EOL1 [2] was Active.

As a reminder, the IC50 is the concentration needed to halve the response being measured. Low readings indicate greater potency, high ones weaker potency. As for `C=C(C)C(=O)O[C@H]1C[C@@]2(C)OC(=CC2=O)/C(CO)=C\[C@H]2OC(=O)C(=C)[C@H]12` [GOIAZENSOLIDE], the IC50 was found to be 0.86 µM with MOLM-13 [3], 1.1 µM with EOL1 [4] and 0.56 µM in the experiment with HT-29. Further, the Activity in the experiment with MOLM-13 [5] was 0.42 µM; in the experiment with EOL1 [6] it was 0.56 µM; in the experiment with MOLM-13 [7] it was 81.8%; with MOLM-13 [8], 14.7%; in the experiment on MOLM-13 [9] it was 3.18%; with MOLM-13 [10], 0.392%. Besides, the Activity in the experiment on MOLM-13 [11] was 2.54%; with MOLM-13 [12], 0.958%; in the experiment with MOLM-13 [13], 94.6%; in the experiment on MOLM-13 [14] it was 1.86%; in the experiment with MOLM-13 [15], 0.135%; with MOLM-13 [16] it was 0.203%. Also, the Activity with MOLM-13 [17] is 97.7%; in the experiment on MOLM-13 [18], 1.96%; in the experiment on EOL1 [19], 91.7%; in the experiment on EOL1 [20], 1.84%; with EOL1 [21] it was 6.18%; in the experiment on EOL1 [22], 0.306%. The Activity in the experiment on EOL1 [23] is 3.99%; with EOL1 [24], 0.281%; with EOL1 [25], 93.3%; in the experiment on EOL1 [26], 2.4%; in the experiment on EOL1 [27], 0.01%; with EOL1 [28], 0%. The Activity with EOL1 [29] is given as 99.8%; in the experiment with EOL1 [30], 0.189%. Also, the outcome in the experiment on MOLM-13 [31] and in the experiment with EOL1 [32] was Active. The inhibition result in [33] and in [34] was “Active” throughout.
